The source made the active and inactive calls. The rule behind the calls is not given here.

The term EC50 denotes the concentration giving half of the maximal effect.

For data set [1], the system named is HOS. In words: Antimigratory activity in human HOS cells at 5 uM after 6 to 10 hrs by wound-healing assay. In kind it is functional, cell-based. In outline:
(§1)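 A confluent monolayer of HOS, 143B or MG63 cells (DMEM, 10% FBS) was scratched with a pipette tip, then given fresh medium with 5 μM compound or vehicle at 37 °C, 5% CO₂. Images were taken every 2 h and wound area normalized to 100% at 0 h. Results are the ratio of wound remaining, treated to control, at 6 and 10 h.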

In data set [2] the test system is 143B. In words: Induction of apoptosis in human 143B cells at 12.5 by Annexin V-FITC/propidium iodide double staining based flow cytometry relative to control. In kind it is functional. (A flow cytometer gives signals particle by particle.)
In data set [3] the test system is MG-63. In words: Antimigratory activity in human MG63 cells at 5 uM measured after 6 hrs by wound-healing assay. In kind it is functional, cell-based. In outline:
as §1

The test system of data set [4] is 143B. In words: Induction of apoptosis in human 143B cells at 12.5 in presence of rimonabant by Annexin V-FITC/propidium iodide double staining based flow cytometry relative to control. The class given is functional.
Data set [5] concerns 143B. In words: Induction of apoptosis in human 143B cells at 12.5 in presence of AM 630 by Annexin V-FITC/propidium iodide double staining based flow cytometry relative to control. In kind it is functional.
Data set [6] deals with 143B. In words: Cytotoxicity against human 143B cells assessed as reduction in cell viability at 25 uM after 24 hrs by cell-titer blue assay. The class given is functional, cell-based.
Data set [7] has as its system HOS. In words: Induction of apoptosis in human HOS cells at 12.5 by Annexin V-FITC/propidium iodide double staining based flow cytometry relative to control. In kind it is functional.
For data set [8], the system named is MG-63. In words: Antimigratory activity in human MG63 cells at 5 uM measured after 10 hrs by wound-healing assay. The class given is functional, cell-based. In outline:
as §1

Data set [9] relates to 143B. In words: Antimigratory activity in human 143B cells at 5 uM measured after 10 hrs by wound-healing assay. In kind it is functional, cell-based. Summed up:
as §1

Data set [10] deals with 143B. In words: Cytotoxicity against human 143B cells assessed as reduction in cell viability at 12.5 uM after 24 hrs by cell-titer blue assay. The class given is functional, cell-based.
The subject of data set [11] is MG-63. In words: Induction of apoptosis in human MG63 cells at 12.5 by Annexin V-FITC/propidium iodide double staining based flow cytometry relative to control. In kind it is functional.
The subject of data set [12] is 143B. In words: Cell cycle arrest in human 143B cells assessed as accumulation at G2 phase after 24 hrs by propidium iodide-staining based flow cytometry (reference value: 17.2 +/- 2.3%). In kind it is functional.
Data set [13] has as its system HOS. In words: Cell cycle arrest in human HOS cells assessed as accumulation at G1 phase after 24 hrs by propidium iodide-staining based flow cytometry (reference value: 47.8 +/- 0.7%). In kind it is functional.
The test system of data set [14] is HUVEC. In words: Cytotoxicity against HUVEC assessed as reduction in cell viability at 1 uM after 24 hrs by cell-titer blue assay. The class given is cell-based. To be noted: human.
Data set [15] concerns the target T1, Fatty-acid amide hydrolase 1 (Sus scrofa, UniProt Q9TUI8).
T1 sequence (Q9TUI8 whole entry): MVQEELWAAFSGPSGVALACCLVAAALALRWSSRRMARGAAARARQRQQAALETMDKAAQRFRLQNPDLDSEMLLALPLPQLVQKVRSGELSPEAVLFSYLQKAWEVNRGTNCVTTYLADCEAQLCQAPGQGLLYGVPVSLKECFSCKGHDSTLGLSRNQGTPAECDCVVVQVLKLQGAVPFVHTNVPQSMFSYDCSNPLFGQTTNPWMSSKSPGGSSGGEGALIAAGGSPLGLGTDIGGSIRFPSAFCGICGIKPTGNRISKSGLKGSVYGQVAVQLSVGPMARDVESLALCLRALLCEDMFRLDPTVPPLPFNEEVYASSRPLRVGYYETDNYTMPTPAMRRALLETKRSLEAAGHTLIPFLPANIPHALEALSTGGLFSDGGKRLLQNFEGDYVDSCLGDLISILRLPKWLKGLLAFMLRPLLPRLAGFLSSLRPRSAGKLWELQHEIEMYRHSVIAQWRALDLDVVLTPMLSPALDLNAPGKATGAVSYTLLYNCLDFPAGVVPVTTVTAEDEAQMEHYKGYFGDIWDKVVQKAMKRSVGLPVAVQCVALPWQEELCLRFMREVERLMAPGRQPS
In words: Drug metabolism in pig forebrain membranes assessed as FAAH-mediated 10,11-EDP formation by measuring hydrolysis rate per mg protein at 20 uM after 40 mins by LC-MS/MS analysis. In kind it is ADME, cell membranes, Membrane. In outline: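 Each 0.5 mL reaction held 5 µg membrane protein in the same buffer with 20 µM amide. Reactions were stopped at 40 min with methanol containing 1 mM PMSF and centrifuged. The supernatant was run on C18 LC-MS/MS, negative ESI, MRM for 10,11-EDP (m/z 343.0).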

Data set [16] deals with MG-63. In words: Cell cycle arrest in human MG63 cells assessed as accumulation at G1 phase after 24 hrs by propidium iodide-staining based flow cytometry (reference value: 62.9 +/- 1.8%). The class given is functional.
In data set [17] the test system is 143B. In words: Antimigratory activity in human 143B cells at 5 uM measured after 10 hrs in presence of CB1 receptor antagonist rimonabant by wound-healing assay. The class given is functional, cell-based.
Data set [18] deals with 143B. In words: Cell cycle arrest in human 143B cells assessed as accumulation at G1 phase after 24 hrs by propidium iodide-staining based flow cytometry (reference value: 56.2 +/- 2.7%). The class given is functional.
Data set [19] deals with MG-63. In words: Cell cycle arrest in human MG63 cells assessed as accumulation at G2 phase after 24 hrs by propidium iodide-staining based flow cytometry (reference value: 16.9 +/- 0.01%). The class given is functional.
For data set [20], the system named is HOS. In words: Cell cycle arrest in human HOS cells assessed as accumulation at S phase after 24 hrs by propidium iodide-staining based flow cytometry (reference value: 37.1 +/- 1.6%). In kind it is functional.
Data set [21] deals with 143B. In words: Cell cycle arrest in human 143B cells assessed as accumulation at S phase after 24 hrs by propidium iodide-staining based flow cytometry (reference value: 26.6 +/- 0.4%). In kind it is functional.
The test system of data set [22] is HUVEC. In words: Anti-angiogenic activity in HUVEC assessed as inhibition of tube formation at 0.5 to 1 uM after 5 hrs by fluorescent microscopy based matrigel assay. In kind it is functional, cell-based. The settings on record: Homo sapiens. Summed up:
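HUVEC at passage 2 were grown to 80% confluency, and 15,000 cells were plated on Matrigel pre-set 1 h at 37 °C. Cells got vehicle, 0.5 or 1 μM compound, with no-matrix and vinblastine controls, in duplicate wells for 5 h at 37 °C. After washing, cells were stained 30 min at 37 °C. Fluorescence images were scored for tube formation with an angiogenesis analyzer.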

Data set [23] relates to MG-63. In words: Cell cycle arrest in human MG63 cells assessed as accumulation at S phase after 24 hrs by propidium iodide-staining based flow cytometry (reference value: 20.2 +/- 1.8%). The class given is functional.
Data set [24] has as its target Cannabinoid receptor 1 (Homo sapiens, UniProt P21554). In words: Agonist activity at N-terminal FLAG-tagged human CB1 receptor transfected in human HTLA cells assessed as induction of beta-arrestin-recruitment after 8 to 14 hrs by bright-glo luminescence based assay. In kind it is functional, cell-based. In outline: (§2)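 HTLA cells (DMEM, 10% FBS, puromycin 2 μg/mL, hygromycin B 100 μg/mL) were seeded at 20,000 per well on poly-L-lysine and transfected after 18–24 h with CNR1 or CNR2 Tango plasmid, 0.1 μg/well. After 36–48 h they were starved 4 h in 1% dialyzed FBS, or 30 min with 1 μM AUDA for epoxides. Log-dose compound was added for 8–14 h, then Bright-Glo luminescence read. RLU was normalized to % receptor response and fitted to a dose-response curve.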

The target in data set [25] is Cannabinoid receptor 2 (Homo sapiens, UniProt P34972). In words: Agonist activity at N-terminal FLAG-tagged human CB2 receptor transfected in human HTLA cells assessed as induction of beta-arrestin-recruitment after 8 to 14 hrs by bright-glo luminescence based assay. In kind it is functional, cell-based. In outline: as §2
Cannabinoid receptor 2, sequence (P34972 whole entry): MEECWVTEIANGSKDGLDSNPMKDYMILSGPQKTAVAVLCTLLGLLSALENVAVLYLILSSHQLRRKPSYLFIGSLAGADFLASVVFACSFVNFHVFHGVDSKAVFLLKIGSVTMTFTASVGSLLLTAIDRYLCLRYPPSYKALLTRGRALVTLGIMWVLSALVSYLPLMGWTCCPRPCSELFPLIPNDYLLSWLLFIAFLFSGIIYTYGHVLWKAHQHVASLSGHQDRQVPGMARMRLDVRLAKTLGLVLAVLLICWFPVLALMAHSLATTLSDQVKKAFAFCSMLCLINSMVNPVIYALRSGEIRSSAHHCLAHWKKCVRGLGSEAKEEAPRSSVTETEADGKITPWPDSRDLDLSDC
The test system of data set [26] is HOS. In words: Cell cycle arrest in human HOS cells assessed as accumulation at G2 phase after 24 hrs by propidium iodide-staining based flow cytometry (reference value: 15.1 +/- 0.97%). The class given is functional.

Cannabinoid receptor 1, sequence (P21554 whole entry): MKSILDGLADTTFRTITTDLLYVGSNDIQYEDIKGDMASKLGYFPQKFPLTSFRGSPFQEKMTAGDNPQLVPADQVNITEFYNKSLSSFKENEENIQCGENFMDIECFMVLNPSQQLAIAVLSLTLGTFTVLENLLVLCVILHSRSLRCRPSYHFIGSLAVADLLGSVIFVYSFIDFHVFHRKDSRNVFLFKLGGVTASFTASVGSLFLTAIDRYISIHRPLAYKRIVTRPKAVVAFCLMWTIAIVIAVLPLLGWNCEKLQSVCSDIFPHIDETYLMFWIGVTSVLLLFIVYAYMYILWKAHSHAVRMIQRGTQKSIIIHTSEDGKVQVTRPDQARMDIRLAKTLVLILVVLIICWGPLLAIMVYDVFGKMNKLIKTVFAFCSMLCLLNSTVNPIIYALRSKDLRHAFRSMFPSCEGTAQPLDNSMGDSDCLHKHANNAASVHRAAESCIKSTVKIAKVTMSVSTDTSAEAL

For `CC/C=C\C/C=C\CC1OC1C/C=C\C/C=C\C/C=C\CCC(=O)NCCO` (configuration not stated), the outcome in data set [1], in data set [3] and in data set [9] was inactive. Also, the Activity in [2] worked out at 9.95%; in data set [4], 13.03%; in data set [5] it was 9.2%; in data set [7], 19.6%; in [11], 16.9%. Moreover, the outcome in data set [6], in data set [8] and in data set [10] was Active.

Consider `CC/C=C\C/C=C\C/C=C\CC1OC1C/C=C\C/C=C\CCC(=O)NCCO` (configuration not stated), for which the Activity in data set [12] is 21.1%; in data set [13] it was 67.2%; in data set [14] it was “Non-Toxic”; in data set [16] it was 67.7%; in data set [2] it was 17.92%; in data set [4], 7.44%. The Activity was determined as 10.9% in data set [5]; 50.7% in [18]; 14.4% in [19]; 20.3% in [20]; 28.9% in [21]; 31.1% in [7]. In addition, the Activity in data set [23] was 17.9%; in [26], 12.4%; in data set [11], 26.6%. In addition, the Drug metabolism in data set [15] is on record as 30 pmol/min. For the same molecule, the result in data set [17] was inactive. For the same molecule, the result in data set [6], in data set [22], in data set [9] and in [10] was Active. Further, the EC50 in [24] was determined as 0.43 nM; in data set [25] it was 22.5 nM.

For `CC/C=C\CC1OC1C/C=C\C/C=C\C/C=C\C/C=C\CCC(=O)NCCO` (configuration not stated), the outcome in data set [6] was Active. In data set [10], the outcome was inactive.

Turning to `CC/C=C\C/C=C\C/C=C\CC1OC1C/C=C\C/C=C\CCC(=O)NC1CC1` (configuration not stated), the Activity is reported as 22.9% in data set [12]; 54.4% in data set [13]; “Non-Toxic” in [14]; 59.6% in [16]; 21.3% in [2]; 54.2% in data set [18]. The Activity is listed as 16.9% in data set [19]; 30.5% in [20]; 22.9% in data set [21]; 27.2% in data set [7]; 23.1% in [23]; 15.1% in data set [26]. The same molecule came in with an Activity in data set [11] of 17.1%. Further, the Drug metabolism in data set [15] worked out at 5.17 pmol/min. In [22], the result was Active.

As to `CC/C=C\C/C=C\C/C=C\CC1OC1C/C=C\C/C=C\CCC(=O)NC(C)CO` (configuration not stated), the Activity is reported as 8.1% in [12]; 55.8% in data set [13]; “Non-Toxic” in data set [14]; 76.7% in data set [16]; 18.8% in data set [2]; 50.1% in data set [18]. The Activity in data set [19] is given as 12.5%; in [20] it was 24.3%; in data set [21], 41.8%; in data set [7], 20.2%; in data set [23], 10.8%; in data set [26] it was 20%. This molecule also gave an Activity in data set [11] of 17.5%. The Drug metabolism in [15] was 0.99 pmol/min. For the same molecule, the outcome in data set [22] was Active.

On to `CCC1OC1C/C=C\C/C=C\C/C=C\C/C=C\C/C=C\CCC(=O)NCCO` (configuration not stated), for which, in [6], the outcome was Active. In data set [10], the result was inactive.

For the molecule `CC/C=C\C/C=C\C/C=C\CC1OC1C/C=C\C/C=C\CCC(=O)NCCCO` (configuration not stated), the Activity in [12] was 23.7%; in data set [13], 62.2%; in data set [14] it was “Non-Toxic”; in [16] it was 63.5%; in [2], 25.7%; in data set [18] it was 52.2%. In addition, the Activity in data set [19] is reported as 17.5%; in data set [20], 20.7%; in data set [21], 24%; in [7], 17.1%; in data set [23], 19%; in [26] it was 17.1%. For the same molecule, in data set [11], the Activity was determined as 15.2%. Moreover, the outcome in data set [22] was Active.

In the case of `CC/C=C\C/C=C\C/C=C\C/C=C\CC1OC1C/C=C\CCC(=O)NCCO` (configuration not stated), the result in data set [1] and in data set [9] was inactive. For the same molecule, the Activity in [2] is reported as 8.75%; in [4], 14.6%; in data set [5], 10.1%; in data set [7], 17.1%; in [11], 16.4%. Also, the outcome in [6], in [8] and in data set [10] was Active.
